The values below come from ChEMBL document CHEMBL1139237, “Identification of inhibitors of N5-carboxyaminoimidazole ribonucleotide synthetase by high-throughput screening” (Bioorg Med Chem, 2009).

pIC50, pKi: −log10 of the molar value. Activity calls are given as the source filed them. No cut-off for these calls is given here.

Data set [1] is described as follows: Inhibition of Escherichia coli N5-CAIR synthetase using variable amount of aminoimidazole ribonucleotide and fixed ATP by ATPase assay. The method in brief:
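PK/LDH-coupled assay at 37 °C in HEPES pH 7.5, KCl, MgCl2, 0.2 mM NADH, 2.0 mM PEP, 1.0 mM NaHCO3. ATP fixed at 1.1 mM and AIR varied 5–250 μM. Inhibitor at 0–50 μM added with AIR to start the reaction. NADH loss read at 340 nm, initial rate over the first 2 min. Mode from Lineweaver-Burk plots, Ki from slope replots.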

Data set [2] can be described thus: Inhibition of Escherichia coli N5-CAIR synthetase using variable amount of ATP and fixed aminoimidazole ribonucleotide by ATPase assay. The method, boiled down: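 PK/LDH-coupled assay at 37 °C in HEPES pH 7.5, KCl, MgCl2, 0.2 mM NADH, 2.0 mM PEP, 1.0 mM NaHCO3. AIR fixed at 100 μM and ATP varied 5–250 μM. Inhibitor at 0–50 μM added with AIR to start the reaction. NADH loss followed at 340 nm, initial velocity over the first 2 min. Mode from Lineweaver-Burk plots, Ki from slope replots.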

In data set [3] the target is T1, Bifunctional phosphoribosylaminoimidazole carboxylase/phosphoribosylaminoimidazole succinocarboxamide synthetase (Homo sapiens) (UniProt P22234).
T1 sequence (whole entry): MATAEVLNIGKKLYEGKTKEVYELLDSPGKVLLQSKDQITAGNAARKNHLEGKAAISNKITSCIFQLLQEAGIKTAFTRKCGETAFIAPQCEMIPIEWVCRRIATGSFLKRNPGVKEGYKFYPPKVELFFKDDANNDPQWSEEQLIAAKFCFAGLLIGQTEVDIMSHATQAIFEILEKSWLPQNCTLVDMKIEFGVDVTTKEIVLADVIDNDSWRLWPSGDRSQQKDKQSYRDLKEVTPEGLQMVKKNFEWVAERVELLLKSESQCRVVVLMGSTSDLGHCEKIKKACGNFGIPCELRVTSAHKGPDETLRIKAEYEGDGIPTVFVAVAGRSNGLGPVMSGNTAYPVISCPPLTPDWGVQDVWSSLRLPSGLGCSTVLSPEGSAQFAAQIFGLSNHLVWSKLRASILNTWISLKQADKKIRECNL
In words: Inhibition of human AIR carboxylase: SAICAR synthetase at 200 uM by coupled assay. The method, boiled down:
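Human bifunctional AIR carboxylase:SAICAR synthetase (>95% pure by SDS-PAGE); both activities measured together by coupled assay, as described for the chicken enzyme; compounds at 200 μM.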

The nature of data set [4]: Inhibition of Escherichia coli N5-CAIR synthetase by phosphate assay. The method in brief:
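E. coli enzyme in 50 mM HEPES pH 7.5, 20 mM KCl, 6.0 mM MgCl2, 100 μM ATP, diluted saturated NaHCO3. Compound at eight concentrations, 0.78–100 μM, with 50 μM AIR added, run 5 min at room temperature. Quenched with malachite green reagent, A600 read after at least 15 min. IC50 taken from Hill fit between enzyme + AIR and no-AIR controls.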

Data set [5] can be described thus: Chemical stability in aqueous solution assessed as compound decomposition after 45 mins. Format: physicochemical. The following applies: buffer, 0.75 h.
Data set [6] can be described thus: Inhibition of Escherichia coli N5-CAIR synthetase using variable amounts of 5-aminoimidazole ribonucleotide or ATP by ATPase assay. The method, boiled down: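 E. coli enzyme (168 ng) in 1 mL cuvette, 50 mM HEPES pH 7.5, 20 mM KCl, 6.0 mM MgCl2, 1.0 mM NaHCO3, PK/LDH coupling (0.2 mM NADH, 2.0 mM PEP, 4 U PK, 17 U LDH). Preincubated with ATP 3 min at 37 °C. ATP fixed 1.1 mM with AIR 5–250 μM, or AIR fixed 100 μM with ATP 5–250 μM. Start with AIR plus inhibitor (0–50 μM); A340 read at 37 °C.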

Data set [7] is described as follows: Chemical stability in aqueous solution assessed as compound decomposition after 30 mins. Format: physicochemical. The following applies: buffer, 0.5 h.

As usually defined, the pKi is −log10 of the Ki, conventionally taken in molar units. In general, pIC50 refers to the IC50 on a negative log10 scale, so that one unit is a factor of ten. A higher pIC50 goes with a low IC50. For `CCN(CC)C(=O)CN1C(=O)C(=O)c2ccccc21`, the pKi in data set [1] is 4.54; in data set [2], 4.40. For the same compound, the result in data set [3] was inactive. Besides, the negative logarithm of the IC50 (pIC50) in data set [4] was 4.98.
Consider `CCOC(=O)c1noc(C)c1-c1csc(CS(=O)(=O)c2ccc(Cl)cc2)n1`, for which the negative logarithm of the Ki (pKi) in data set [1] was 4.21; in data set [2], 4.37. Besides, the outcome in data set [3] was inactive. This compound had a pIC50 in data set [4] of 5.00.
Compound `O=C1C(=O)N(CN2CCOCC2)c2ccc(Br)cc21` gave a pIC50 in data set [4] of 4.64.
On to `Cc1nc(NC2(O)C(=O)c3ccccc3C2=O)cs1`, for which the Stability entry in data set [5] is recorded as “Unstable”. Besides, in data set [6], the Ki entry was “Not Active”. In data set [4], this compound gave a negative logarithm of the IC50 (pIC50) of 5.25.
For `COc1cc(C(F)(F)F)c(C(=O)NC2(O)C(=O)c3ccccc3C2=O)cn1`, in data set [4], the negative-log IC50 (pIC50) was 4.77.
Still for that read-out and setting: the value for `O=C1C(=O)N(CN2CCN(CN3C(=O)C(=O)c4ccccc43)C2)c2ccccc21` was 4.16; that for `CCOC(=O)C1CCN(CN2C(=O)C(=O)c3ccccc32)CC1` was 4.66.
As for `Cc1nonc1NC1(O)C(=O)c2ccccc2C1=O`, the Ki result in data set [6] is on record as “Not Active”. Besides, the pIC50 in data set [4] is 5.64. Moreover, in data set [7], the Stability entry is reported as “Unstable”.
For the compound `Cc1cc(NC2(O)C(=O)c3ccccc3C2=O)n(C)n1`, the pIC50 in data set [4] was 5.11.
For the compound `COc1cscc1C(=O)NC1(O)C(=O)c2ccccc2C1=O`, the pIC50 in data set [4] was 4.77.
Consider `CN1CCN(CN2C(=O)C(=O)c3ccccc32)CC1`, for which the pIC50 in data set [4] is 4.43.
`O=C(NC1(O)C(=O)c2ccccc2C1=O)c1cccc2c1-c1ccccc1C2=O` showed a negative-log IC50 (pIC50) in data set [4] of 5.06.
With `Cc1cc2nc3c(=O)[nH]c(=O)nc-3n(C[C@H](O)[C@H](O)[C@H](O)CO)c2cc1C`, the pKi is 4.09 in data set [1] and 3.91 in data set [2]. For the same compound, in data set [3], the result was inactive. This compound gave a pIC50 in data set [4] of 4.70.
`O=C1Nc2ccc(OC(F)(F)F)cc2C1=O` gave a pIC50 in data set [4] of 4.72.
